Experimental data reported in ChEMBL document CHEMBL2311407, “Design and synthesis of diazatricyclodecane agonists of the G-protein-coupled receptor 119” (J Med Chem, 2013).
≈ marks a conversion by molar mass, not a printed value.

Assays:
[1] = AUC in Beagle dog at 1 mg/kg, iv; type: ADME, organism-based, Canis lupus familiaris; design: dose 1 mg/kg, route intravenous; conditions: plasma
In short: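 Male beagle dogs received 1 mg/kg iv at 2 mL/kg in 5% dimethylacetamide/75% PEG200/20% (30% SBE-CD). Plasma concentrations are total drug. Values are the mean of two animals.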

[2] = Oral bioavailability in Sprague-Dawley rat at 30 mg/kg administered as spray dried dispersion; type: ADME, organism-based; conditions: in vivo
In short: (§1)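 Rats were dosed po at 0.6 mL/kg with a 25% amorphous spray dried dispersion (with HPMCAS-HF) in 20 mM Tris buffer with 0.5% methylcellulose + 0.5% HPMCAS-HF, pH 7.4. Plasma concentrations are total drug. Data are mean ± SD of three animals. F is based on 1 mg/kg rat iv data.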

[3] = Tmax in Sprague-Dawley rat at 30 mg/kg, po administered as spray dried dispersion; type: ADME, organism-based; design: dose 30 mg/kg, route oral; conditions: in vivo
[4] = Cmax in Sprague-Dawley rat at 30 mg/kg, po administered as spray dried dispersion; type: ADME, organism-based; design: dose 30 mg/kg, route oral; conditions: in vivo; in short: as §1
[5] = AUC in Sprague-Dawley rat at 30 mg/kg, po administered as spray dried dispersion; type: ADME, organism-based; design: dose 30 mg/kg, route oral; conditions: plasma; in short: as §1
[6] = Oral bioavailability in Sprague-Dawley rat at 3 mg/kg administered as spray dried dispersion; type: ADME, organism-based; conditions: in vivo; in short: as §1
[7] = Tmax in Sprague-Dawley rat at 3 mg/kg, po administered as spray dried dispersion; type: ADME, organism-based; design: dose 3 mg/kg, route oral; conditions: in vivo; in short: as §1
[8] = Cmax in Sprague-Dawley rat at 3 mg/kg, po administered as spray dried dispersion; type: ADME, organism-based; design: dose 3 mg/kg, route oral; conditions: in vivo; in short: as §1
[9] = AUC in Sprague-Dawley rat at 3 mg/kg, po administered as spray dried dispersion; type: ADME, organism-based; design: dose 3 mg/kg, route oral; conditions: plasma; in short: as §1
[10] = Oral bioavailability in Sprague-Dawley rat at 30 mg/kg administered as milled material in 0.5% methylcellulose; type: ADME, organism-based; conditions: in vivo
In short: (§2)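 Rat po dosing of milled material (2−25 μm premilling, about 190 nm postmilling) suspended in 0.5% methylcellulose. Plasma concentrations are total drug. Data are mean ± SD of three animals. F is calculated from 1 mg/kg rat iv data.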

[11] = Tmax in Sprague-Dawley rat at 30 mg/kg, po dosing of milled material in 0.5% methylcellulose; type: ADME, organism-based; design: dose 30 mg/kg, route oral; conditions: in vivo
In short: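 Nanomilled material (about 190 nm after milling) was suspended in 0.5% methylcellulose and dosed orally to rats. Plasma concentrations are reported as total drug. Values are mean ± SD from three animals.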

[12] = Cmax in Sprague-Dawley rat at 30 mg/kg, po dosing of milled material in 0.5% methylcellulose; type: ADME, organism-based; design: dose 30 mg/kg, route oral; conditions: in vivo; in short: as §2
[13] = AUC in Sprague-Dawley rat at 30 mg/kg, po dosing of milled material in 0.5% methylcellulose; type: ADME, organism-based; design: dose 30 mg/kg, route oral; conditions: in vivo; in short: as §2
[14] = Oral bioavailability in Sprague-Dawley rat at 3 mg/kg dosed as milled material in 0.5% methylcellulose; type: ADME, organism-based; conditions: in vivo; in short: as §2
[15] = Tmax in Sprague-Dawley rat at 3 mg/kg, po dosing of milled material in 0.5% methylcellulose; type: ADME, organism-based; design: dose 3 mg/kg, route oral; conditions: in vivo; in short: as §2
[16] = Cmax in Sprague-Dawley rat at 3 mg/kg, po dosing of milled material in 0.5% methylcellulose; type: ADME, organism-based; design: dose 3 mg/kg, route oral; conditions: in vivo; in short: as §2
[17] = AUC in Sprague-Dawley rat at 3 mg/kg, po dosing of milled material in 0.5% methylcellulose; type: ADME, organism-based; design: dose 3 mg/kg, route oral; conditions: in vivo; in short: as §2
[18] = Oral bioavailability in Sprague-Dawley rat at 3 mg/kg administered in 0.5% methylcellulose; type: ADME, organism-based; conditions: in vivo
In short: (§3)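 Rats were dosed orally at 3 mg/kg in 0.5% methylcellulose. Plasma concentrations are total drug. Data are mean ± SD of three animals. F is based on 1 mg/kg rat iv PK.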

[19] = Tmax in Sprague-Dawley rat at 3 mg/kg, po dosing in 0.5% methylcellulose; type: ADME, organism-based; design: dose 3 mg/kg, route oral; conditions: in vivo; in short: as §3
[20] = Cmax in Sprague-Dawley rat at 3 mg/kg, po dosing in 0.5% methylcellulose; type: ADME, organism-based; design: dose 3 mg/kg, route oral; conditions: in vivo; in short: as §3
[21] = AUC in Sprague-Dawley rat at 3 mg/kg, po dosing in 0.5% methylcellulose; type: ADME, organism-based; design: dose 3 mg/kg, route oral; conditions: in vivo; in short: as §3
[22] = Volume of distribution at steady state in Sprague-Dawley rat at 1 mg/kg, iv; type: ADME, organism-based; design: dose 1 mg/kg, route intravenous; conditions: in vivo, read-out: Vdss
In short: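 Rats received an iv dose of 1 mpk in a vehicle of 10% N-methylpyrrolidone and 90% SBE-CD solution prepared at 30%. Plasma concentrations are total drug. Values are mean ± SD from three animals.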

[23] = Clearance in Sprague-Dawley rat at 1 mg/kg, iv; type: ADME, organism-based; design: dose 1 mg/kg, route intravenous; conditions: in vivo
In short: (§4)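 Rats received 1 mg/kg iv in 10% N-methylpyrrolidone and 90% of a 30% SBE-CD solution. Plasma concentrations are total drug. Data are mean ± SD of three animals.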

[24] = Half life in Sprague-Dawley rat at 1 mg/kg, iv; type: ADME, organism-based; design: dose 1 mg/kg, route intravenous; conditions: in vivo; in short: as §4
[25] = AUC in Sprague-Dawley rat at 1 mg/kg, iv; type: ADME, organism-based; design: dose 1 mg/kg, route intravenous; conditions: plasma; in short: as §4
[26] = Thermodynamic solubility of the compound in PBS at pH 7.4; type: physicochemical; conditions: read-out: Therm_solubility

Compound: Cc1c(Oc2ccc(-n3cnnn3)cc2F)ncnc1N1C2CC3CC1CC(C2)N3C(=O)OC1(C)CC1
- AUC [1]: 4730 ng·h/mL
- bioavailability [2]: > 100%
- Tmax [3]: 4 h
- Cmax [4]: 3490 ng/mL
- AUC [5]: 49100 ng·h/mL
- bioavailability [6]: > 100%
- Tmax [7]: 4.7 h
- Cmax [8]: 484 ng/mL
- AUC [9]: 6140 ng·h/mL
- bioavailability [10]: 31%
- Tmax [11]: 6 h
- Cmax [12]: 912 ng/mL
- AUC [13]: 12500 ng·h/mL
- bioavailability [14]: 78%
- Tmax [15]: 4.7 h
- Cmax [16]: 255 ng/mL
- AUC [17]: 3180 ng·h/mL
- bioavailability [18]: 7.6%
- Tmax [19]: 3 h
- Cmax [20]: 24.2 ng/mL
- AUC [21]: 312 ng·h/mL
- Vd [22]: 3.96 L/kg
- clearance [23]: 13.2 mL/min/kg
- half-life [24]: 4.34 h
- AUC [25]: 1360 ng·h/mL
- solubility thermodynamic [26]: 0.7 µg/mL (≈ 1.38 µM)
